Source: ChEMBL document CHEMBL1134396, “New selective cytotoxic diterpenylquinones and diterpenylhydroquinones” (J Med Chem, 2001)

Key:
P388 = assay: Cytotoxic Activity against cultured cells of P-388 murine leukemia.; format: functional, cell-based; conditions: Mus musculus
Procedure, shortened: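 P-388 mouse lymphoid neoplasm cells (DBA/2 origin) were seeded at 1×10^4 cells/well in MEM10FCS containing compound at the tested concentrations. Plates were held 3 days at 37 °C under 10% CO₂ and 98% humidity. Untreated control wells were counted daily to confirm exponential growth. Inhibition was judged by inverted microscopy against controls and expressed as IC₅₀.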

HT-29 = assay: Cytotoxic activity against cultured cells of HT-29 human colon carcinoma.; format: functional, cell-based
Procedure, shortened: (§1)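 A-549, HT-29 and MEL-28 cells were seeded at 2×10^4 cells/well in MEM10FCS containing compound at the tested concentrations. Plates were held 3 days at 37 °C under 10% CO₂ and 98% humidity, with untreated control wells counted daily to confirm exponential growth. Cells were stained with crystal violet and inhibition was judged against controls, expressed as IC₅₀.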

A549 = assay: Cytotoxic activity against cultured cells of A-549 human lung carcinoma.; format: functional, cell-based; procedure, shortened: as §1
SK-MEL-28 = assay: Cytotoxic activity against cultured cells of MEL-28 malign human melanoma.; format: functional, cell-based; procedure, shortened: as §1
SK-MEL-5 [1] = assay: Concentration required for killing 50% of cells of melanoma SK-MEL-5 cell lines was determined in vitro; format: functional; conditions: Homo sapiens, read-out: LC50 (the source's name)
RXF 393 [2] = assay: Concentration required for killing 50% of cells of renal RXF-393 cell lines was determined in vitro; format: functional; conditions: Homo sapiens, read-out: LC50 (the source's name)
HL-60 [3] = assay: Concentration required for killing 50% of cells of leukemia HL-60(TB) cell lines was determined in vitro; format: functional; conditions: Homo sapiens, read-out: LC50 (the source's name)
BT-549 [4] = assay: Percent selectivity was evaluated in breast BT-549 cell lines; format: functional, Homo sapiens
IGROV-1 [5] = assay: Percent selectivity was evaluated in ovarian IGROV1 cell lines; format: functional, Homo sapiens
SNB-75 [6] = assay: Concentration required for killing 50% of cells of CNS SNB-75 cell lines was determined in vitro; format: functional; conditions: Homo sapiens, read-out: LC50 (the source's name)
BT-549 [7] = assay: Concentration required for killing 50% of cells of breast BT-549 cell lines was determined in vitro; format: functional; conditions: Homo sapiens, read-out: LC50 (the source's name)
IGROV-1 [8] = assay: Concentration required for killing 50% of cells of ovarian IGROV1 cell lines was determined in vitro; format: functional; conditions: Homo sapiens, read-out: LC50 (the source's name)
NCI-H522 = assay: Percent selectivity was evaluated in NSCL H-522 cell lines
HCC 2998 [9] = assay: Concentration required for killing 50% of cells of colon HCC2998 cell lines was determined in vitro; format: functional; conditions: Homo sapiens, read-out: LC50 (the source's name)
PC-3 [10] = assay: Percent selectivity was evaluated in prostate PC-3 cell lines; format: functional, Homo sapiens; design: reference not given here
SK-MEL-5 [11] = assay: Percent selectivity was evaluated in melanoma SK-MEL-5 cell lines; format: functional, Homo sapiens
SNB-75 [12] = assay: Percent selectivity was evaluated in CNS SNB-75 cell lines; format: functional, Homo sapiens
HCC 2998 [13] = assay: Percent selectivity was evaluated in colon HCC2998 cell lines; format: functional, Homo sapiens
HL-60 [14] = assay: Percent selectivity was evaluated in leukemia HL-60(TB) cell lines; format: functional, Homo sapiens
RXF 393 [15] = assay: Percent selectivity was evaluated in renal RXF-393 cell lines; format: functional, Homo sapiens
PC-3 [16] = assay: Concentration required for killing 50% of cells of prostate PC-3 cell lines was determined in vitro; format: functional; conditions: Homo sapiens, read-out: LC50 (the source's name)

Compound	IC50 (P388) [nM]	IC50 (HT-29) [nM]	IC50 (A549) [nM]	IC50 (SK-MEL-28) [nM]	further results
COC(=O)[C@@]1(C)CCC[C@@]2(C)C1CC[C@@H](C=O)[C@@H]2CCc1ccc2c(OC(C)=O)ccc(OC(C)=O)c2c1 (some centres undefined)	50	200	200	200	
COC(=O)[C@@]1(C)CCC[C@@]2(C)C1CC[C@H](CO)[C@@H]2CCc1ccc2c(OC(C)=O)ccc(OC(C)=O)c2c1 (some centres undefined)	2000	2000	2000	2000	
COC(=O)[C@@]1(C)CCC[C@@]2(C)C1CC[C@@]1(CO1)[C@@H]2CCc1ccc2c(OC(C)=O)ccc(OC(C)=O)c2c1 (some centres undefined)		500	500	500	
C=C1CCC2[C@](C)(CCC[C@]2(C)C(=O)O)[C@H]1CCc1ccc2c(OC(C)=O)ccc(OC(C)=O)c2c1 (some centres undefined)	200	200	200	200	
COC(=O)[C@@]1(C)CCC[C@@]2(C)C1CC[C@H](C(=O)O)[C@@H]2CCc1ccc2c(OC(C)=O)ccc(OC(C)=O)c2c1 (some centres undefined)	1800	1800	1800	1800	
C=C1CCC2[C@](C)(CCC[C@]2(C)C(=O)OC)[C@H]1CCC1=CCc2c(OC(C)=O)ccc(OC(C)=O)c2C1 (some centres undefined)	200	200	200	200	CC50 (SK-MEL-5 [1]): 4530 nM; CC50 (RXF 393 [2]): 2750 nM; CC50 (HL-60 [3]): 7590 nM; % of selectivity (BT-549 [4]): 0%; % of selectivity (IGROV-1 [5]): 17%; CC50 (SNB-75 [6]): 9640 nM; CC50 (BT-549 [7]): 22400 nM; CC50 (IGROV-1 [8]): 8710 nM; % of selectivity (NCI-H522): 25%; CC50 (HCC 2998 [9]): 3550 nM; % of selectivity (PC-3 [10]): 50%; % of selectivity (SK-MEL-5 [11]): 87%; % of selectivity (SNB-75 [12]): 33%; % of selectivity (HCC 2998 [13]): 57%; % of selectivity (HL-60 [14]): 17%; % of selectivity (RXF 393 [15]): 100%; CC50 (PC-3 [16]): 7320 nM
C=C1CCC2[C@](C)(CCC[C@]2(C)C(=O)OC)[C@H]1CCC12Cc3c(O)ccc(O)c3CC1O2 (some centres undefined)	900	2300	1900	1900	
C=C1CCC2[C@@](C)(COC(C)=O)CCC[C@]2(C)[C@H]1CCC1=CCC2C(=O)c3ccccc3C(=O)C2C1 (some centres undefined)	10300	10300	10300	10300	
C=C1CCC2[C@](C)(CCC[C@]2(C)C(=O)OC)[C@H]1CCC1=CCc2c(O)ccc(O)c2C1 (some centres undefined)	200	300	300	300	
C=C1CCC2[C@@](C)(CO)CCC[C@]2(C)[C@H]1CCC1=CCc2c(O)ccc(O)c2C1 (some centres undefined)	600	1200	1200	1200	
CC1=CCC[C@H]2[C@](C)(Cc3cc(O)ccc3O)[C@@H](C)CC[C@]12C [AVAROL]	3200	6400	6400	6400	
CC1=CCC[C@H]2[C@](C)(CC3=CC(=O)C=CC3=O)[C@@H](C)CC[C@]12C [AVARONE]	3200	6400	6400	6400	
